# In the library only some 1.2% were active in any assay of this set; here they are far more common.
# thrombin 1536 = human alpha-thrombin inhibitors, primary screen, counter-screen for coagulation protease inhibitor project, biochemical, 1536-well, fluorogenic AMC substrate. Prothrombin (Homo sapiens), P00734. Boc-VPR-AMC fluorogenic substrate cleavage. actives 0.26% (n = 220,000). inhibition, % at 5 µM. AID 1046, 2008;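 active means inhibition at or above 40%; inactive means inhibition below 40%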
#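 Material: Human alpha-thrombin protein | Buffer or medium: pH 7.5 Tris-saline with Tween 20 | Reagent: Boc-VPR-AMC substrate, 15 µM final | Schedule: Reaction at ambient temperature | Detection: AMC fluorescence at 355 nm excitation and 460 nm emission | Evaluation: Percent inhibition scaled between no-compound controls and no-enzyme blanks | Controls: no-compound enzyme wells and no-enzyme blanks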
# FXIa inh = human FXIa protease inhibitors, primary screen, biochemical, 1536-well | Coagulation factor XI (Homo sapiens), P03951 | AID 798, 2007 | inhibition, % at 5 µM | actives 0.14% (n = 220,000) | purified FXIa, Boc-Glu-Ala-Arg-AMC fluorogenic substrate;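 active means inhibition of at least 40%; inactive means inhibition below 40%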;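 further: fluorescence of freed AMC excited at 355 nm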
# FXIIa inh = human FXIIa protease inhibitors, primary screen, biochemical, 1536-well. Coagulation factor XII (Homo sapiens), P00748. purified FXIIa, Boc-QGR-AMC fluorogenic substrate, 2 h. inhibition, % at 5 µM. actives 0.3% (n = 220,000). AID 800, 2007; in the data active means inhibition above about 40%
# hK5 inh = human KLK5 protease inhibitors, primary screen, biochemical, 1536-well; actives 0.59% (n = 210,000); Kallikrein-5 (Homo sapiens), Q9Y337; recombinant hK5, fluorogenic AMC substrate cleavage; inhibition, % at 5 µM;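 active means inhibition of 40% or more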
# Furin inhibitor = human furin inhibitors, primary screen, biochemical, fluorescence intensity; P09958; purified furin, fluorogenic substrate cleavage; inhibition, % at 20 µM or 30 µM; actives 0.061% (n = 220,000); AID 463115, 2010; in the data active means inhibition above about 25%
# Target sequence (P09958 108-714 limits assumed): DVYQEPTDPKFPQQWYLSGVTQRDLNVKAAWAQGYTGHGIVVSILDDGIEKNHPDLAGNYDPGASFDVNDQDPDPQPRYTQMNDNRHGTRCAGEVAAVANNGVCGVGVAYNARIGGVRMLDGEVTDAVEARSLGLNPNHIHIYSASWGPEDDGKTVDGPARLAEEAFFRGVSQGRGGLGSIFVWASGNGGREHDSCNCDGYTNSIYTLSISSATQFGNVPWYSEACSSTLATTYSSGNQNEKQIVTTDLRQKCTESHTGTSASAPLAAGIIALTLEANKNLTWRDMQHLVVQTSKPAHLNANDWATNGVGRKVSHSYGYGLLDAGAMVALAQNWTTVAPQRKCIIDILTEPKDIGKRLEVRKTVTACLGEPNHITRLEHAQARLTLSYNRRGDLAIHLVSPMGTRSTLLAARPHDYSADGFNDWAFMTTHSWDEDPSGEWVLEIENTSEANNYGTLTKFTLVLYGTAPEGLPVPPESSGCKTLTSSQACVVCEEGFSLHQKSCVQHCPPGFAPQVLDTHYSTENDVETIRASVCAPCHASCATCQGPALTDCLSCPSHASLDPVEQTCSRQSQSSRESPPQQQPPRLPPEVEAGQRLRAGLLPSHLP
# PERK inhibitor = block of dimerizer-induced PERK translation repression, primary screen, PERK inhibitor project, CHO PERK-DD cells, SEAP luminescence, HTS; Eukaryotic translation initiation factor 2-alpha kinase 3 (Homo sapiens), Q9NZJ5; AID 1416, 2008; CHO PERK-DD fusion, SEAP luminescence translation reporter; actives 0.17% (n = 220,000); inhibition, % at 5.6 µM;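 active means inhibition above the mean inhibition of all tested compounds plus 3 SD, set separately per screening campaign, cut at about 2.9% in these data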;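 further: PERK kinase domain activated by AP20187 dimerizer at 100 nM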
# Numbers stand for hits; 0 = inactive; - = not tested or not shown.
SMILES,thrombin 1536,FXIa inh,FXIIa inh,hK5 inh,Furin inhibitor,PERK inhibitor
O=C(CCNc1n[nH]c(=O)[nH]c1=O)N/N=C/c1ccc(C(F)(F)F)cc1,0,0,0,0,0,0
Cc1c(C#N)c(O)n(C)c(=O)c1N=Nc1ccc(S(N)(=O)=O)cc1,57,0,0,0,0,0
COc1cc(C(=O)N2CCN(C/C=C/c3ccccc3)CC2)cc(OC)c1OC,0,0,0,0,0,0
COc1ccc(N2CCCn3c2nc2c3c(=O)n(Cc3ccc(C)cc3)c(=O)n2C)c(OC)c1,0,0,54,0,0,0
CC(C)n1nnnc1-c1cc(Cl)cc(Cl)c1,0,0,0,0,0,3.5
Cc1cc(NC(=O)CSc2nnc(-c3c[nH]c4ccccc34)n2-c2ccc(F)cc2)no1,0,0,0,0,0,0
CN1CCN(C(=O)c2ccc(C(C)(C)C)cc2)CC1,0,0,0,0,0,0
COc1ccc(NC(=O)C(Cl)=C(Cl)Cl)cn1,0,0,0,103.5,0,0
CCOC(=O)CC1CCCCN1Cc1cn[nH]c1-c1ccc(F)cc1F (stereo not given),0,0,0,-,0,0
Cc1ccc(C(=O)NC(=S)Nc2ccc(S(=O)(=O)N(C)c3ccccc3)cc2)cc1,0,0,0,0,0,0
CCOC(=O)c1cnn(-c2ccc([N+](=O)[O-])cc2)c1N,0,0,0,0,0,0
O=C(CSc1nc2cccnc2n1Cc1ccccc1)N1CCCC1,0,0,0,46,0,0
CCOC(=O)c1c(C)n(C)c2ccc(OC)c(NC(=O)CN3CCSCC3)c12,0,0,0,0,0,0
CCc1nnc(NC(=O)CSc2ncc(-c3ccccc3)[nH]2)s1,0,0,0,62.9,0,0
CCNc1nc(NCC)nc(OCCNS(=O)(=O)c2cc(C)ccc2C)n1,0,0,0,52.6,0,0
COc1ccc(-c2nnc(NC(=O)Cc3ccccc3)s2)c(OC)c1,0,0,0,51.8,0,0
O=c1c2ccccc2nc2n1CCC2,0,0,0,60,0,0
COc1cccc(-n2c(SCC(=O)Nc3ccc4c(c3)CCC4)nc3ccccc3c2=O)c1,53.8,0,0,44.6,0,0
O=C(CC1CC2CCC1C2)Nc1nc(-c2ccccn2)cs1 (stereo not given),0,0,0,86.9,0,0
Cc1ccccc1NC(=O)c1ccc(NC(=O)C2CC(=O)OC23CCCCC3)cc1 (stereo not given),64.1,0,0,0,0,0
O=C(CNCc1ccc(Cl)cc1)Nc1ccc2c(c1)OCCO2,0,0,0,0,0,0
CCOC(=O)C1CCN(C(=O)CSc2nnc(-c3ccco3)n2-c2ccccc2)CC1,0,0,0,0,0,0
CCNc1nc(NC(C)C)nc(OCCNS(=O)(=O)c2cc(C)ccc2C)n1,0,0,0,0,0,0
O=C(Nc1ncc(Cc2ccccc2)s1)c1cccs1,0,0,42.1,0,0,0
O=[N+]([O-])c1cccc(C2Nc3cccc4cccc(c34)N2)c1,0,0,0,0,0,0
SMILES,thrombin 1536,FXIa inh,FXIIa inh,hK5 inh,Furin inhibitor,PERK inhibitor
O=C(c1ccco1)n1nc(-c2ccccc2)nc1NCc1ccco1,0,0,0,0,0,0
CCCCn1c(-c2c(Cl)c(C)nn2C)n[nH]c1=S,0,0,0,0,0,0
Cc1nnc(NC(=O)c2c(F)c(F)c(F)c(F)c2F)s1,0,0,49.7,0,0,0
O=C1NN(c2ccc(Cl)c(Cl)c2)C(=O)/C1=C/c1cccc(OC(=O)c2cccs2)c1,0,0,0,0,0,0
O=C(COc1ccc(S(=O)(=O)Nc2ccccc2)cc1)N1CCOCC1,53,0,0,0,0,0
N#C/C(=N\O)c1nc2ccccc2s1,0,0,0,42.7,0,0
COc1ccc(C2CC(C(F)(F)F)n3ncc(C(=O)Nc4cccc(O)c4)c3N2)cc1OC (stereo not given),0,0,0,0,0,0
CCCCCCCCCCCCOC(=O)C[N+](C)(C)C,0,0,0,0,0,3.2
Cc1cc(C)n2nc(S(=O)(=O)N(C)c3ccccc3)nc2n1,0,0,0,55,0,0
Cc1cc(C)nc(-n2nc(C)cc2Nc2ccccc2)n1,104.0,0,0,54.5,0,0
COc1cc(/C=N/NC(=O)c2sc(N)c(C#N)c2C)cc(Br)c1O,0,0,0,0,0,0
Cc1cc(NC(=O)CSc2nc3ccccc3c(=O)n2-c2ccccc2)no1,0,0,0,43.3,0,0
C/C(=N\NC(=S)NCc1ccccc1)c1ccccc1,0,0,0,0,0,0
O=C(Nc1nc(-c2cccs2)cs1)c1ccc(Cl)cc1,75.0,43.3,0,0,0,0
Cc1ccc(NC(=O)CSc2nnc(COc3ccc(C#N)cc3)n2-c2ccccc2)cc1C,0,0,0,45.5,0,0
CC1(/[N+]([O-])=C\c2ccccc2F)CCCCC1=O (stereo not given),0,0,0,0,0,0
C=CCn1c(=O)/c(=C2/Sc3cc(OC)ccc3N2C)s/c1=C1\C(=O)N(CC)C(=S)N1C,0,0,0,0,0,0
CCN1CCN(C(=O)N2CCOCC2)CC1,0,0,0,0,0,0
COc1cc(C(=O)NCCOc2cccc3cccnc23)cc(OC)c1OC,0,0,0,0,0,0
CCN(CC)S(=O)(=O)c1ccc(C)c(NC(=O)CNCCN(C(C)C)C(C)C)c1,0,0,0,0,0,0
Cc1c(C#N)c(O)n(CCO)c(=O)c1N=Nc1ccccc1,0,0,0,0,0,0
CNCc1cc2ccc(C)cc2[nH]c1=O,0,0,0,44.8,0,0
Cc1c(C#N)c(O)n(CCO)c(=O)c1N=Nc1ccc(S(N)(=O)=O)cc1,47,0,0,0,0,0
COCCNc1nnc(SCC(=O)c2c[nH]c3ccccc23)s1,101,0,0,0,0,0
Cc1ccc(C(=O)N/C(=C/c2ccc(-c3cccc([N+](=O)[O-])c3)o2)C(=O)NC(C)C)cc1,0,0,0,0,0,0
N#CCCN(C(=O)COc1ccc(C#N)cc1)c1ccc(F)cc1,0,0,0,0,0,0
COc1cccc(C2=NOC(C(=O)Nc3c(C)n(C)n(-c4ccccc4)c3=O)C2)c1 (stereo not given),0,0,0,0,0,0
Cc1cc([N+](=O)[O-])c2c(c1C)C1C=CCC1C(c1ccccn1)N2 (stereo not given),0,0,0,0,0,0
CCC(C)NC(=O)C1CN(S(=O)(=O)c2ccccc2)CCN1S(=O)(=O)c1ccccc1 (stereo not given),0,0,41,0,0,0
CCOC(=O)c1c(C)[nH]c(C)c1C(=O)COC(=O)c1cc(OC)c(OC)cc1OC,0,0,0,0,0,0
